Compound activity deposited in PubChem by several laboratories.
An excerpt weighted towards active compounds, which were near 4.2% of everything screened.
Cl transport mod: modulators of human KCC2 chloride dependent transport | KCC2 cells, thallium flux FluoZin-2 fluorescence | B-score of Tl+ flux slope (higher = more flux/activation; lower = inhibition) at 10 µM | hit rate 2.2% among 190,000;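 active means thallium flux slope and its plate-corrected score both differing from the plate sample mean at a set confidence after two filtering rounds, in either direction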;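 further: slope of fluorescence scaled to starting intensity during 10 to 20 s after thallium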
Mot1-301 SUMO: inhibitors of SUMOylation pathway: yeast Mot1-301 growth rescue; S. cerevisiae Mot1-301 growth rescue, ATP luminescence, 38.5C; percent above DMSO median, 100 means doubled; growth rescue, % at 18.8 µM; hit rate 1% among 320,000;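 active means every valid replicate shows activation above 250% relative to neutral control wells; inactive means the rest, any valid replicate at or below 250%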
KCNQ1 pot: human KCNQ1 channel potentiation or activation | P51787 | CHO-K1 KCNQ1, thallium flux FluxOR fluorescence; hits give high values | B-score at 10 µM | hit rate 0.35% among 310,000 | AID 2648;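 active means fluorescence ratio B-score, a plate-corrected score, at least three library SD, with initial intensity B-score within 5 SD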
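Material: CHO-K1 cells stably expressing KCNQ1. Medium: assay buffer for compound exposure, DMSO matched across wells. Reagent: K+/Tl+ depolarizing stimulus. Compound dosing: single-concentration screen. Times: 37 °C overnight plating, 90-min dark dye load, 20-min compound pretreatment. Technique: FluxOR Tl+ flux fluorescence.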
AI-2 QS mod: modulates the Vibrio harveyi AI-2 quorum sensing system | activity change, % at 7.5 µM | Vibrio harveyi JMH597 AI-2 luminescence/OD600 ratio, 9 h; hits give low values; strain lacks LuxN and CqsS sensors; 0 = neutral-control median | hit rate 0.4% among 300,000; in the data active means activity change below about -75%, passing the limit was not always enough;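 further: luminescence divided by OD600 gain over 9 h not by final OD600 alone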
KCNQ1 inh: inhibitors of human KCNQ1 potassium channel; AID 2642; CHO-K1 KCNQ1, FluxOR thallium flux fluorescence; hits give high values; hit rate 1.3% among 310,000; B-score at 10 µM;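 active means compounds whose thallium flux B-score, printed positive for inhibition, exceeds three library SD while starting fluorescence stays within three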;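 further: channel opened by potassium depolarization with thallium stimulus after 20 min compound exposure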
hERG rescue: shields human hERG channel from block by proarrhythmic agents. CHO-hERG, FluxOR thallium flux, dofetilide IC70 present. activation (rescue from dofetilide block), less the hit threshold, % at 10 µM. hit rate 0.51% among 310,000. AID 1511;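 active means activation above the mean of controls blocked by dofetilide plus 5 SD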;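 further: thallium influx through hERG after potassium depolarization seen as dye fluorescence rise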
Target sequence (Q12809 whole entry, looked up): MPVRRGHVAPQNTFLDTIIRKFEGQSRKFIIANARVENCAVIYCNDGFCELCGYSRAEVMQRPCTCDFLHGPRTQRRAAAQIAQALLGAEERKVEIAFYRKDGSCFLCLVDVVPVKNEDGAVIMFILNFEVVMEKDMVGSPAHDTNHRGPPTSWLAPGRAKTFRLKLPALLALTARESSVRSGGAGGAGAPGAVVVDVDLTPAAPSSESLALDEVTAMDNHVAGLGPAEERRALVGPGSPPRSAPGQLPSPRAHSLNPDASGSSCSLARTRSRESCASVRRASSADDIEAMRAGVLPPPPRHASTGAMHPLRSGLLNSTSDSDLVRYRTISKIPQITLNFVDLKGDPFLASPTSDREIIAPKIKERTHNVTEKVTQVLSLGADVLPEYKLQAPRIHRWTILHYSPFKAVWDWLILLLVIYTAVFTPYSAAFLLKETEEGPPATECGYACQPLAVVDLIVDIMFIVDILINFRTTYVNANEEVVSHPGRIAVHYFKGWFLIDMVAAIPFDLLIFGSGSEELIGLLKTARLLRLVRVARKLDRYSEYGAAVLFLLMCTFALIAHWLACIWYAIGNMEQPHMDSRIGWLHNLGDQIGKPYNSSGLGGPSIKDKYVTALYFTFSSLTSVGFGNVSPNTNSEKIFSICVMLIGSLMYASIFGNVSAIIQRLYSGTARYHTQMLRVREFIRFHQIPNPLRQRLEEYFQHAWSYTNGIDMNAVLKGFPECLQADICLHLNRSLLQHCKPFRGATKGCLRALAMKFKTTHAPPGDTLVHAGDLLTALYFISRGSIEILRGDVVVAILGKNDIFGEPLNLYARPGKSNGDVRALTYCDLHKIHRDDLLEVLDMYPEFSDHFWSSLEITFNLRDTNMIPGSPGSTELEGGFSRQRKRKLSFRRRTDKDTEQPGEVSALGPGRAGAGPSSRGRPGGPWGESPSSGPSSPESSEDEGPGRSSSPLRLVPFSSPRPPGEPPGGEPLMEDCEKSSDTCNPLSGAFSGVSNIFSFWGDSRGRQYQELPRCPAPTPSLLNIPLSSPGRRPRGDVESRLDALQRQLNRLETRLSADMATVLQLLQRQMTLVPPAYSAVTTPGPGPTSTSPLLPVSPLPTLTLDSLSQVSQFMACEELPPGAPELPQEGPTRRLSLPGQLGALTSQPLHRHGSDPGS
Large screens that a line does not name were inactive.

C[C@H]1[C@H](C)CC[C@]2(C(=O)O)CC[C@]3(C)C(=CC[C@@H]4[C@@]5(C)CC[C@H](O)C(C)(C)[C@@H]5CC[C@]43C)[C@H]12	none (no result: hERG rescue)
CCOC(=S)NC(=O)c1sc2ccccc2c1Cl	Cl transport mod 74, KCNQ1 pot 96, hERG rescue 22
CC(C)CCNC(=O)C(c1ccc(O)cc1)N(C(=O)C1COc2ccccc2O1)c1cccc(O)c1 (stereo not drawn)	KCNQ1 inh 7
CCCOc1ccccc1OCC(=O)Nc1cc(Cl)ccc1-n1cncn1	none (no result: Cl transport mod)
Cc1cc(OC(C)C(=O)NCC2CCC(C(=O)O)CC2)c2c(C)cc(=O)oc2c1 (stereo not drawn)	none (no result: Cl transport mod)
S=c1nc(COc2ccccc2)[nH]c2ccccc12	KCNQ1 pot 92, hERG rescue 76 (no result: Cl transport mod)
Cc1ccc(CNC(=O)CC(C)S(=O)(=O)c2ccc3c(c2)NC(=O)C(C)S3)cc1 (stereo not drawn)	none (no result: Cl transport mod)
Cc1ccc2oc(-c3ccc(NC(=O)c4ccncc4)cc3O)nc2c1	none
C/C(CC(=O)Nc1ccccc1-c1ccccc1)=N\NC(=O)COc1ccc(C)cc1Br	KCNQ1 inh 6
CCc1nnc(NC(=O)CSc2nc(C)cs2)s1	none (no result: Cl transport mod)
Cc1nc2c(C(=O)NCCC(C)C)c[nH]n2c(=O)c1Cc1ccccc1F	KCNQ1 inh 6
COc1cc(SC)ccc1C(=O)Nc1ccc(OCC(=O)N2CCOCC2)cc1	none (no result: Cl transport mod, Mot1-301 SUMO)
CCOC(=O)C(=NC1CCS(=O)(=O)C1)NNc1ccccc1Cl (stereo not drawn)	none
COc1ccccc1NC(=O)/C(=C/c1cccc([N+](=O)[O-])c1)c1ccccc1	KCNQ1 inh 6
CCn1nc(C(=O)OCC(=O)N2CCc3ccccc32)c2ccccc2c1=O	Cl transport mod -3.4
CCOC(=O)C(=NC1CCS(=O)(=O)C1)NNc1ccc(Br)cc1 (stereo not drawn)	Mot1-301 SUMO 372
NC(=O)c1cccnc1Nc1cccc([N+](=O)[O-])c1	hERG rescue 9.4
ClC(Cl)c1nnc(-c2ccccc2)c(-c2c[nH]c3ccccc23)n1	AI-2 QS mod -77.2
CCOc1ccccc1NC(=O)C(OC(=O)c1ccccc1O)c1ccccc1 (stereo not drawn)	none
CCOC(=O)/C(C#N)=C/c1ccc(OC)c(OC)c1	none
CC(C)(C)[C@@H]1CCC(=O)N(CC[C@H](Sc2ccccc2)c2ccccc2)CC1	KCNQ1 inh 6 (no result: Cl transport mod)
COc1ccc(COC(=O)Nc2cc3c(C(F)(F)F)nn(C)c3s2)cc1	AI-2 QS mod -77 (no result: Mot1-301 SUMO)
Cc1ccc(-c2nc3ccccc3c(=O)n2O)cc1	hERG rescue 7.7 (no result: Cl transport mod)
C[C@@H](NC(=O)/C(C#N)=C/c1ccc(O)c(O)c1)c1ccccc1	none (no result: Cl transport mod, KCNQ1 pot, AI-2 QS mod, KCNQ1 inh, hERG rescue)
COc1ccccc1C(=O)NC(=O)CSc1ccc(C)c(C)c1	none (no result: Cl transport mod, KCNQ1 pot, AI-2 QS mod, KCNQ1 inh, hERG rescue)
Cc1ccc(C(C)C)cc1OCC(=O)Nc1ccc(N2CCCCC2)cc1	none (no result: Cl transport mod)
CN(C)c1ccc2c(c1)Sc1cc(N(C)C)ccc1N2C(=O)c1ccccc1	KCNQ1 inh 6
O=C(CN1C(=O)CSCC1=O)Nc1ccc2c(c1)OCO2	hERG rescue 4.7
O=C(Nc1nnc(N2CCCCCC2)s1)c1cc(-c2ccc(Br)cc2)on1	none
O=C(NC(=S)Nc1ccc(N2CCOCC2)c(Cl)c1)C(c1ccccc1)c1ccccc1	KCNQ1 inh 6
CC1CN(S(=O)(=O)c2cccc(C(=O)N(C)C3CCN(C)CC3)c2)CC(C)O1 (stereo not drawn)	none (no result: Cl transport mod, KCNQ1 pot, AI-2 QS mod, KCNQ1 inh, hERG rescue)
NS(=O)(=O)c1ccc(NC(=O)Cn2nc(C(=O)O)c3ccccc3c2=O)cc1	none (no result: Cl transport mod)
Cc1nn(-c2ccccc2)nc1CNC(=O)C1CCC1	none
CC1(C)Cc2c(sc3c2C2=NCCN2C=N3)CO1	Cl transport mod 7
COc1ccc(C)cc1N(C)C(=O)Cc1c(C(=O)O)n(C)c2ccccc12	none (no result: Cl transport mod)
CCn1cc(CN2CCC(n3nccc3NC(=O)CCOc3ccccc3)CC2)c(C)n1	none (no result: Cl transport mod, Mot1-301 SUMO)
COc1ccc(CN2CSC(=S)N(Cc3ccc(OC)cc3)C2)cc1	Mot1-301 SUMO 328
COc1ccccc1NS(=O)(=O)c1cc(NC(=O)CNC(=O)c2ccc(C)s2)ccc1Cl	none
O=S(=O)(Cc1ccccc1)NCC1CCCO1 (stereo not drawn)	hERG rescue 4.7
O=C(NCc1ccc2c(c1)OCO2)C1CCCCC1	none (no result: Cl transport mod)
O=C(NCc1ccc2c(c1)OCO2)C1CC(=O)N(C2CCCCCC2)C1 (stereo not drawn)	hERG rescue 5.4
CCc1ccc(NC2=CC(=O)CC(C)(C)C2)cc1	none (no result: Cl transport mod)
Cc1ccc(NC(=S)Nc2ccc(Cl)c(Cl)c2)c(OC(F)F)c1	KCNQ1 inh 9
COc1cc(/C=C2\C(=O)N(C)C(=S)N2C)ccc1O	KCNQ1 pot 15
COc1cccc(N2CCN(CC(=O)NC(=O)NCc3ccco3)CC2)c1	hERG rescue 10.0
O=C(NC1CC2CCC(C1)N2C(=O)NCc1ccccc1)C1CC1 (stereo not drawn)	hERG rescue 13
COc1ccc(CCn2c(=N)c(C(=O)NC3CCCC3)cc3c(=O)n4cccc(C)c4nc32)cc1	KCNQ1 inh 13 (no result: Cl transport mod)
CC(N)(C(=O)O)c1cccc(OCc2cccc(Cl)c2)c1 (stereo not drawn)	none
CC(C)NC(=O)C1CCN(C(=O)c2cc3sccc3n2Cc2ccc(F)cc2)CC1	hERG rescue 5.0
CC1Sc2ccc(S(=O)(=O)N3CCC(C(=O)NCCc4ccccc4)CC3)cc2NC1=O (stereo not drawn)	none (no result: Cl transport mod)
CC1CN(S(=O)(=O)c2ccc(C(=O)Nc3nnc(-c4ccc5c(c4)CCCC5)o3)cc2)CC(C)O1 (stereo not drawn)	Cl transport mod 7.9
Cc1ccc(S(=O)(=O)Nc2ccc(O)c3ccccc23)c(C)c1	hERG rescue 9.0 (no result: Cl transport mod)
c1ccc(-c2sc3ccccc3c2-c2ccc(OCCN3CCOCC3)cc2)cc1	Mot1-301 SUMO 407 (no result: Cl transport mod, KCNQ1 pot, AI-2 QS mod, KCNQ1 inh, hERG rescue)
Cc1ccc2c(c1)CCCN2CC(=O)N(C)c1c(N)n(Cc2ccccc2)c(=O)[nH]c1=O	none (no result: Cl transport mod, KCNQ1 pot, AI-2 QS mod, KCNQ1 inh, hERG rescue)
COc1ccc(C(=O)N2CCCC(C(=O)O)C2)c2ccccc12 (stereo not drawn)	none (no result: Cl transport mod)
COc1ccc(-c2nn(-c3ccccc3)cc2C(=O)OCC(=O)c2ccc(C)c([N+](=O)[O-])c2)cc1	KCNQ1 inh 8
Cc1noc(C)c1CSCC(=O)Oc1ccc(N(C)S(=O)(=O)c2ccc(Cl)cc2)cc1	none (no result: Cl transport mod)
CN(C)c1ccc(C(=O)C(=O)c2ccccc2)cc1	none (no result: Cl transport mod)
Cc1ccc(-c2nnc(Nc3ccccc3)o2)cc1	none (no result: Cl transport mod)
CCN(CC)CCCCNc1ncc2cc(-c3cc(OC)cc(OC)c3)c(NC(=O)NC(C)(C)C)nc2n1	Mot1-301 SUMO 277 (no result: Cl transport mod)
